# Reference: ChEMBL document CHEMBL5335790, “Design, synthesis and biological evaluation of novel 2,4-thiazolidinedione derivatives able to target the human BAG3 protein” (Eur J Med Chem, 2023)
# Activity calls are given as the source filed them. No cut-off for these calls is given here.
# Assays:
# [1] = biological target: T1, BAG family molecular chaperone regulator 3 (Homo sapiens, UniProt O95817); test: Binding affinity to CM4 sensorchip immobilized C-terminal His tagged human BAG3 transfected in HEK293T cells assessed as binding capacity at 50 uM by SPR analysis
# T1 sequence (O95817 whole entry): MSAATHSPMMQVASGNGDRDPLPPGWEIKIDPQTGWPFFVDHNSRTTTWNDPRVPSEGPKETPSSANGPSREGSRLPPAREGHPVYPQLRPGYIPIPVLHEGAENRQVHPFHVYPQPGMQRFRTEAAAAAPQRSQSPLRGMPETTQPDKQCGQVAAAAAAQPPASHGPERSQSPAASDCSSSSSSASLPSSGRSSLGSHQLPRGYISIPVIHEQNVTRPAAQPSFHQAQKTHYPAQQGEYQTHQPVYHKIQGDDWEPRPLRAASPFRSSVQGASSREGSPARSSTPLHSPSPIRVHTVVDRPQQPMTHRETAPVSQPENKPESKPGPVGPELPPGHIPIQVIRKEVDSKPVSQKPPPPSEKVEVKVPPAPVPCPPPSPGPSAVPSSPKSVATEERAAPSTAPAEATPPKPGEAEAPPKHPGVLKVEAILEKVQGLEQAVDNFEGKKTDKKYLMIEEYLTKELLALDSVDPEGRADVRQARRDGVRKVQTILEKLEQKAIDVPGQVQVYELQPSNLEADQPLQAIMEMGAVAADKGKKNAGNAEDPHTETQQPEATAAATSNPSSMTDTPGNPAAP
# How it was run: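 SPR screen on BAG3-His amine-coupled to a CM4 chip at 60 µg/mL in pH 2.8 acetate. Compound at 50 µM in PBS with 5% DMSO and 0.05% P20 was injected for 90 s at 30 µL/min, then washed. Chip regenerated with 10 mM glycine pH 3. Bound RU read at equilibrium against a void flow cell; 3–10 repeats, mean ± SEM.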
# [2] = biological target: T1, BAG family molecular chaperone regulator 3; test: Binding affinity to CM4 sensorchip immobilized C-terminal His tagged human BAG3 transfected in HEK293T cells assessed as signal saturation at 50 uM by SPR analysis
# HD-MB03 [3] = test: Antiproliferative activity against human HD-MB03 cells assessed as cell growth inhibition incubated for 72 hrs by resazurin dye based analysis; type: functional
# How it was run: (§1)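 Cells seeded at 2000/well, treated 24 h later with compounds in a 6-point 2-fold dose series, duplicate wells, two independent experiments. After 72 h, resazurin was added at 44 µM final for 3 h at 37 °C and fluorescence was read at 590 nm. Viability was normalized to 1 µM bortezomib (positive) and 0.5% DMSO (negative) controls. GI50 is the mean ± SEM of dose-response curves.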
# RS4-11 = test: Antiproliferative activity against human RS4-11 cells assessed as cell growth inhibition incubated for 72 hrs by resazurin dye based analysis; type: functional; how it was run: as §1
# [4] = Cytotoxicity against PHA stimulated human PBMC cells assessed as cell growth inhibition incubated for 72 hrs by MTT assay; type: toxicity, cell-based
# HD-MB03 [5] = test: Induction of cell cycle arrest in human HD-MB03 cells assessed as accumulation of cells at G2/M phase at 10 uM incubated for 48 hrs by RNase/PI staining based cytofluorimetric analysis (reference value: 4.4%); type: functional
# HD-MB03 [6] = test: Induction of cell cycle arrest in human HD-MB03 cells assessed as accumulation of cells at G1 phase at 10 uM incubated for 72 hrs by RNase/PI staining based cytofluorimetric analysis (reference value: 54.7%); type: functional
# HD-MB03 [7] = test: Induction of apoptosis in human HD-MB03 cells at 20 uM by Annexin V-FITC/PI staining based cytofluorimetric analysis; type: functional, cell-based; details: time 48-72 hrs, TDE = time-dependent effect
# How it was run: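 HD-MB03 cells treated with 20 µM, then stained with annexin V-FITC and PI and analysed by flow cytometry. Mean ± SEM of three independent experiments; 2-way ANOVA with Tukey correction.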
# HD-MB03 [8] = test: Induction of autophagy in human HD-MB03 cells assessed as autophagic vacuole formation at 20 uM incubated for 24 hrs by bright field imaging analysis; type: functional, cell-based
# HD-MB03 [9] = test: Induction of autophagy in human HD-MB03 cells assessed as autophagic vacuole formation in presence of chloroquine at 20 uM incubated for 24 hrs by bright field imaging analysis; type: functional, cell-based
# HD-MB03 [10] = test: Induction of apoptosis in human HD-MB03 cells assessed as cell shrinkage at 20 uM incubated for 24 hrs in presence of chloroquine by bright field imaging analysis; type: functional, cell-based
# HD-MB03 [11] = test: Sensitization of chemotherapy induced cytotoxicity against human HD-MB03 cells assessed as inhibition of cell growth at 1.25 uM incubated for 72 hrs in presence of 0.12 unit of vincristine, etoposide, cisplatin, cyclophosphamide by resazurin dye based analysis (reference value: 51.43 +/- 1.17%); type: functional
# HD-MB03 [12] = test: Sensitization of chemotherapy induced cytotoxicity against human HD-MB03 cells assessed as inhibition of cell growth at 1.25 uM incubated for 72 hrs in presence of 0.25 unit of vincristine, etoposide, cisplatin, cyclophosphamide by resazurin dye based analysis (reference value: 73.44 +/- 0.92%); type: functional
# HD-MB03 [13] = test: Sensitization of chemotherapy induced cytotoxicity against human HD-MB03 cells assessed as inhibition of cell growth at 1.25 uM incubated for 72 hrs in presence of 0.5 unit of vincristine, etoposide, cisplatin, cyclophosphamide by resazurin dye based analysis (reference value: 83.74+/- 0.54%); type: functional
# HD-MB03 [14] = test: Sensitization of chemotherapy induced cytotoxicity against human HD-MB03 cells assessed as inhibition of cell growth at 1.25 uM incubated for 72 hrs in presence of 1 unit of vincristine, etoposide, cisplatin, cyclophosphamide by resazurin dye based analysis (reference value: 91.53 +/- 1.15%); type: functional
# HD-MB03 [15] = test: Sensitization of chemotherapy induced cytotoxicity against human HD-MB03 cells assessed as inhibition of cell growth at 2.5 uM incubated for 72 hrs in presence of 0.5 unit of vincristine, etoposide, cisplatin, cyclophosphamide by resazurin dye based analysis (reference value: 83.74+/- 0.54%); type: functional
# HD-MB03 [16] = test: Sensitization of chemotherapy induced cytotoxicity against human HD-MB03 cells assessed as inhibition of cell growth at 5 uM incubated for 72 hrs in presence of 0.5 unit of vincristine, etoposide, cisplatin, cyclophosphamide by resazurin dye based analysis (reference value: 83.74+/- 0.54%); type: functional
# HD-MB03 [17] = test: Sensitization of chemotherapy induced cytotoxicity against human HD-MB03 cells assessed as inhibition of cell growth at 10 uM incubated for 72 hrs in presence of 0.25 unit of vincristine, etoposide, cisplatin, cyclophosphamide by resazurin dye based analysis (reference value: 73.44 +/- 0.92%); type: functional
# HD-MB03 [18] = test: Sensitization of chemotherapy induced cytotoxicity against human HD-MB03 cells assessed as inhibition of cell growth at 20 uM incubated for 72 hrs in presence of 0.12 unit of vincristine, etoposide, cisplatin, cyclophosphamide by resazurin dye based analysis (reference value: 51.43 +/- 1.17%); type: functional
# HD-MB03 [19] = test: Sensitization of chemotherapy induced cytotoxicity against human HD-MB03 cells assessed as inhibition of cell growth at 20 uM incubated for 72 hrs in presence of 2 unit of vincristine, etoposide, cisplatin, cyclophosphamide by resazurin dye based analysis (reference value: 97.7 +/- 1.3%); type: functional
# HD-MB03 [20] = test: Cytotoxicity against human HD-MB03 cells assessed as inhibition of cell growth at 1.25 uM incubated for 72 hrs by resazurin dye based analysis relative to control; type: functional
# How it was run: (§2)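 Resazurin viability in HD-MB03 cells, 2000/well, single-agent arm of the 6x6 matrix. Inhibitor was added 24 h after seeding, in a 6-point 2-fold series, duplicates, two independent experiments. After 72 h exposure, resazurin was added at 44 µM final for 3 h at 37 °C and fluorescence read at 590 nm. Viability normalized to 1 µM bortezomib and 0.5% DMSO controls.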
# HD-MB03 [21] = test: Cytotoxicity against human HD-MB03 cells assessed as inhibition of cell growth at 5 uM incubated for 72 hrs by resazurin dye based analysis relative to control; type: functional; how it was run: as §2
# HD-MB03 [22] = test: Cytotoxicity against human HD-MB03 cells assessed as inhibition of cell growth at 10 uM incubated for 72 hrs by resazurin dye based analysis relative to control; type: functional; how it was run: as §2
# HD-MB03 [23] = test: Cytotoxicity against human HD-MB03 cells assessed as inhibition of cell growth at 20 uM incubated for 72 hrs by resazurin dye based analysis relative to control; type: functional; how it was run: as §2
# [24] = biological target: T1, BAG family molecular chaperone regulator 3; test: Binding affinity to C-terminal His tagged human BAG3 transfected in HEK293T cells assessed as protein-ligand complex formation by measuring saturated protein magnetization via intermolecular spin-diffusion at 125 uM by STD NMR experiment
structure (smiles),measurement,setting,value
CC(C(=O)N1CCOCC1)N1C(=O)S/C(=C\c2cccc(O)c2O)C1=O (racemic),Activity,[1],> 5 RU
same,Activity,[2],Active
same,GI50,HD-MB03 [3],11.2 µM
same,GI50,RS4-11,6.7 µM
same,GI50 at 72 h,[4],> 100 µM
same,Activity,HD-MB03 [5],6.11%
same,Activity,HD-MB03 [6],74%
same,Activity,HD-MB03 [7],Tde
same,Activity,HD-MB03 [8],Active
same,Activity,HD-MB03 [9],inactive
same,Activity,HD-MB03 [10],Active
same,inhibition at 1.25 µM,HD-MB03 [11],47.7%
same,inhibition at 1.25 µM,HD-MB03 [12],70.3%
same,inhibition at 1.25 µM,HD-MB03 [13],82.7%
same,inhibition at 1.25 µM,HD-MB03 [14],93.1%
same,inhibition at 2.5 µM,HD-MB03 [15],83.3%
same,inhibition at 5 µM,HD-MB03 [16],88.4%
same,inhibition at 10 µM,HD-MB03 [17],82.2%
same,inhibition at 20 µM,HD-MB03 [18],75%
same,inhibition at 20 µM,HD-MB03 [19],90.5%
same,inhibition at 1.25 µM,HD-MB03 [20],-11.8%
same,inhibition at 5 µM,HD-MB03 [21],3%
same,inhibition at 10 µM,HD-MB03 [22],26.8%
same,inhibition at 20 µM,HD-MB03 [23],52.9%
same,Activity,[24],Active
